The values below come from PubChem BioAssay AID602227 (Southern Research Specialized Biocontainment Screening …, 2012).

A word on the viability: it is a read-out of living cells in per cent, often relative to untreated cells. By CC50 is commonly meant the concentration giving 50% cytotoxicity.

The source made the active and inactive calls.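 How the source made its calls: active means viability below 80% at one or more tested concentrations, flagged as toxic; inconclusive means replicate runs disagree on whether the viability criterion is met; inactive means viability at or above 80% at every dose.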

Test system in one assay: not listed separately
As to the kind of experiment: Vero E6 cell cytotoxicity, dose response, cytotoxicity control for PfM17LAP inhibitor project, set 2 (AID 602227). Conditions: Vero E6 viability, CellTiter-Glo luminescence, 72 h; at 50 µM (top of the series). The gist of the method:
(§1)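 Test system – Vero E6 cells · Input – 3000 cells per well · Buffer or medium – E-MEM plus 10% FBS · Doses – compound dose-response, 10 concentrations in 2-fold serial dilution · Incubation – 72 h compound exposure at 37 °C, 5% CO2 · Signal – CellTiter-Glo luminescence · Evaluation – % viability vs DMSO, fitted CC50 · Control set – DMSO vehicle-treated cells as reference for full viability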
Turning to `CCCOc1ccc(CC(=O)OC)cc1`, the viability was 94.9% (inactive).
Same read-out and setting: as for `CCOc1ccc(CC(=O)NO)cc1`, the figure is 98.9% (inactive).
On the same count and under the same terms, the figure for `COC(=O)Cc1ccc(OCCN(C)C)cc1` is 94.5% (inactive); for `CCC(C)Oc1ccc(CC(=O)OC)cc1` (configuration not stated) it is 102% (inactive).
The same measure, in the same setting: as for `COc1ccc(CC(=O)NO)cc1`, the figure is 95.7% (inactive); as for `CCCCOc1ccc(CNc2c(N(C)O)c(=O)c2=O)cc1`, 90% (inactive); as for `CCCCOc1ccc(CNc2c(N(O)Cc3ccccc3)c(=O)c2=O)cc1`, 92.8% (inactive).
In the case of `COC(=O)Cc1ccc(OCC(C)C)cc1`, the viability was 101% (inactive).
Still for that read-out and setting: as for `CC(C)(C(=O)NO)c1ccccc1`, the figure is 102% (inactive); as for `Cc1ccc(CC(=O)NO)cc1`, 102% (inactive).
Same read-out and setting: as for `CCCCOc1ccc(CC(=O)O)cc1`, the figure is 88.7% (inactive).

In a further assay the test system is Vero E6 viability, CellTiter-Glo luminescence, 72 h. The assay is described as above.
Settings: not given
In outline:
as §1
Regarding `CN(O)C(=O)Cc1ccc(OCc2ccccc2)cc1`, the CC50 was 24.8 µM.
Still for that read-out and setting: the figure for `CCCCc1ccc(CC(=O)NO)cc1` is 34.7 µM; for `CCCCOc1ccc(CCC(=O)NO)cc1` it is 29.1 µM; for `CCCCCCCCCC(=O)NO` it is 25.2 µM.
On to `CCCCOc1ccc(CC(=O)N(C)O)cc1`, for which the CC50 is 27.2 µM.
Consider `O=C(Cc1ccc(Oc2ccccc2)cc1)NO`, for which the CC50 was 32.4 µM.
